The source made the active and inactive calls. The calls are words filed in the database; no cut-off is given here.
Key:
[1] = target: T1, Fatty-acid amide hydrolase 1 (Mus musculus) (UniProt O08914); experiment: Inhibition of FAAH in mouse brain at 0.01 to 100 uM treated for 30 mins by SDS-PAGE using rhodamine-tagged FP probe; format: tissue-based
T1 sequence (whole entry): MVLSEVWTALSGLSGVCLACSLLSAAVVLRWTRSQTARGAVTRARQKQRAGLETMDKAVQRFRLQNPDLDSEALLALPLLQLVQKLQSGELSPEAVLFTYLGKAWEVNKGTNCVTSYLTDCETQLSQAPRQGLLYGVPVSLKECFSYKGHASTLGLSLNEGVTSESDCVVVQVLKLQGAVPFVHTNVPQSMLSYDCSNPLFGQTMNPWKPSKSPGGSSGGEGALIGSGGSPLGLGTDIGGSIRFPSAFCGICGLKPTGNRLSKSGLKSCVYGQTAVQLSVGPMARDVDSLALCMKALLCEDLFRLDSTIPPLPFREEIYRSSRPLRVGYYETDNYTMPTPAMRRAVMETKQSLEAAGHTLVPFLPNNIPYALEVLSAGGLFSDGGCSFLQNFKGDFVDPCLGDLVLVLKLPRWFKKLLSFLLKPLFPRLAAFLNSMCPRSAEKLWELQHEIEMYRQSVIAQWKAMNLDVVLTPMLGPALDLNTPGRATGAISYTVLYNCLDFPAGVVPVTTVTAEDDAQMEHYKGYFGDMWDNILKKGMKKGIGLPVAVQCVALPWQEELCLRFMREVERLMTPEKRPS
Outline: (§1)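 Mouse brain membrane proteome preincubated with inhibitor across 0.01-100 μM for 30 min. A rhodamine-tagged fluorophosphonate probe (FP-Rh) was then added for 60 min. Samples were resolved by SDS-PAGE, and probe labeling of each hydrolase band was read by in-gel fluorescence scanning.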

[2] = target: Monoglyceride lipase (Mus musculus) (UniProt O35678); experiment: Inhibition of MAGL in mouse brain at 0.01 to 100 uM treated for 30 mins by SDS-PAGE using rhodamine-tagged FP probe; format: tissue-based; outline: as §1
Monoglyceride lipase (Mus musculus), sequence (O35678 whole entry): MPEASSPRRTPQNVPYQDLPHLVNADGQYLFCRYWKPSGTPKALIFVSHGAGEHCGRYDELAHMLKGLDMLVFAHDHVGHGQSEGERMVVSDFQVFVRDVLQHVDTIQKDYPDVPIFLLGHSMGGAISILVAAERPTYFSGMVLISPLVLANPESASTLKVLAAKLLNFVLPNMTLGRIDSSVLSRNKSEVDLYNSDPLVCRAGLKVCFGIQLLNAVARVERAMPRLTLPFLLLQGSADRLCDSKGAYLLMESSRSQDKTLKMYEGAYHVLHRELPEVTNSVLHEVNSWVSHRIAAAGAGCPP

[3] = target: T2, Phosphatidylserine lipase ABHD16A (Mus musculus) (UniProt Q9Z1Q2); settings: Brain, 5 uM
T2 sequence (whole entry): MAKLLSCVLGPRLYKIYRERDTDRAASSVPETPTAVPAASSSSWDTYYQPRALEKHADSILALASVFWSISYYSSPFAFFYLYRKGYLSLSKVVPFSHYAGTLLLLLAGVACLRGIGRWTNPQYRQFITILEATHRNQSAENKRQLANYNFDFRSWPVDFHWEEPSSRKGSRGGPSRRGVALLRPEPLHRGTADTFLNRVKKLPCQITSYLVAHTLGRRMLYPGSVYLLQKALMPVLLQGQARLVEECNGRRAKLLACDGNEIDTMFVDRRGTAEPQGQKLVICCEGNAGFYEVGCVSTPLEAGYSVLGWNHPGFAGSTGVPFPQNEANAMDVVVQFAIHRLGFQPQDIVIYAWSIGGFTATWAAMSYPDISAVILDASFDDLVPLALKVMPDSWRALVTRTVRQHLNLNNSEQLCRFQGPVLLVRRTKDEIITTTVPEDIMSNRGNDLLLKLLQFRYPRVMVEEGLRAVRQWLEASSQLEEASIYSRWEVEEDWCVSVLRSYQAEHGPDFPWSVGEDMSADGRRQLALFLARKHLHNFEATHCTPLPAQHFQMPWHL

[4] = target: Tripeptidyl-peptidase 2 (Mus musculus) (UniProt Q64514); settings: Brain, 5 uM
Tripeptidyl-peptidase 2 (Mus musculus), sequence (Q64514 whole entry): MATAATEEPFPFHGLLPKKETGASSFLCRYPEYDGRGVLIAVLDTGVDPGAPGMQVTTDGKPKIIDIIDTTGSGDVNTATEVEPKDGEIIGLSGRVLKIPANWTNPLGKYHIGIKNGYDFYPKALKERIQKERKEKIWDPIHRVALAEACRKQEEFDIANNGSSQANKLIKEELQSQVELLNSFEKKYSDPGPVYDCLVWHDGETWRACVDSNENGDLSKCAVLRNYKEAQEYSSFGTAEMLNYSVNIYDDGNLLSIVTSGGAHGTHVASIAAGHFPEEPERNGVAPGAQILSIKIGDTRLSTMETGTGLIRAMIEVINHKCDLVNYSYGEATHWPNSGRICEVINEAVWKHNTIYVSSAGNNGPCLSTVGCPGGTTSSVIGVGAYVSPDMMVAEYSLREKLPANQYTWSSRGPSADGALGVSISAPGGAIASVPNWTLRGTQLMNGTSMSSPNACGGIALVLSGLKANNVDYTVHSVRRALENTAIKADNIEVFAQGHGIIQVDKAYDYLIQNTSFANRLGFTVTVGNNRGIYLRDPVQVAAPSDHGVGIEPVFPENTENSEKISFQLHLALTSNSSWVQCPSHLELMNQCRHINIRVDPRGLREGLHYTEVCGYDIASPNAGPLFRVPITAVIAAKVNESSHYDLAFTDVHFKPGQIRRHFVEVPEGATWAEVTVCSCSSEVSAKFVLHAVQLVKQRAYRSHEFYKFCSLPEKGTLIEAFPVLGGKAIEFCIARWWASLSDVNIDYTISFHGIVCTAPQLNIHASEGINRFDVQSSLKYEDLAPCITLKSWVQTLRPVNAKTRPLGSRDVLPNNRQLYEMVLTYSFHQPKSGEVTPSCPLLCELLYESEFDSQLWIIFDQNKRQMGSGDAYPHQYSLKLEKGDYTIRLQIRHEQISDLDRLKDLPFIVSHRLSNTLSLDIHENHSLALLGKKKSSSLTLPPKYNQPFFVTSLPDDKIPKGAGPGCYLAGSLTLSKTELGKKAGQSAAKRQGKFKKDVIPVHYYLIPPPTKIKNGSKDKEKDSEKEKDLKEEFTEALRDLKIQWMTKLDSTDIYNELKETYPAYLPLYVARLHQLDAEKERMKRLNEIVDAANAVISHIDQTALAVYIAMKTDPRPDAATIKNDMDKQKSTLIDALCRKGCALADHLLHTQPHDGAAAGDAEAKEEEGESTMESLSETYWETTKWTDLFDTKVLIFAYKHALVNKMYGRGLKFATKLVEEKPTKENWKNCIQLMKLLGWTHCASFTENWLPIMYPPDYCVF

[5] = target: T3, Neutral cholesterol ester hydrolase 1 (Mus musculus) (UniProt Q8BLF1); experiment: Inhibition of KIAA1363 in mouse brain assessed as reduction in spectral count at 50 uM treated for 30 mins by ABPP-MudPIT assay relative to control; format: tissue-based
T3 sequence (whole entry): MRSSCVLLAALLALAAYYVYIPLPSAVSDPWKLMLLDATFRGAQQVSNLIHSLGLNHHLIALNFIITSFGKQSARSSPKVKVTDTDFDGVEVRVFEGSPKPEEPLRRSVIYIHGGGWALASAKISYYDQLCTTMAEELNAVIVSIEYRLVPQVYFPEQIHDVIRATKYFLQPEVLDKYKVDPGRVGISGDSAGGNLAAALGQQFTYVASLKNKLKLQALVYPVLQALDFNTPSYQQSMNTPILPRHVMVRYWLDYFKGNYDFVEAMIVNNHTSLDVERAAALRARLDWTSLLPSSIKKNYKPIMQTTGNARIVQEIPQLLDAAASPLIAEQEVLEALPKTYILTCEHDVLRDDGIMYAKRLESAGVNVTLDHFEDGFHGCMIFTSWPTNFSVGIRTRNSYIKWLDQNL
Outline: (§2)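 Mouse brain proteome was treated with inhibitor at the stated single concentration, or DMSO as control, for 30 min. FP-biotin (5 μM) was then added for 120 min, followed by avidin enrichment and LC-MS (ABPP-MudPIT). Runs were in triplicate. Only hydrolases with >15 average spectral counts in control were quantified. Blockade is the percent reduction in average spectral counts versus DMSO; >60% defined a target.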

[6] = target: T1, Fatty-acid amide hydrolase 1 (Mus musculus); experiment: Inhibition of FAAH in mouse brain assessed as reduction in spectral count at 50 uM treated for 30 mins by ABPP-MudPIT assay relative to control; format: tissue-based; outline: as §2
[7] = target: T2, Phosphatidylserine lipase ABHD16A (Mus musculus); experiment: Inhibition of BAT5 in mouse brain assessed as reduction in spectral count at 50 uM treated for 30 mins by ABPP-MudPIT assay relative to control; format: tissue-based; outline: as §2
[8] = target: Hormone-sensitive lipase (Mus musculus) (UniProt P54310); experiment: Inhibition of HSL in mouse brain assessed as reduction in spectral count at 50 uM treated for 30 mins by ABPP-MudPIT assay relative to control; format: tissue-based; outline: as §2
Hormone-sensitive lipase (Mus musculus), sequence (P54310 whole entry): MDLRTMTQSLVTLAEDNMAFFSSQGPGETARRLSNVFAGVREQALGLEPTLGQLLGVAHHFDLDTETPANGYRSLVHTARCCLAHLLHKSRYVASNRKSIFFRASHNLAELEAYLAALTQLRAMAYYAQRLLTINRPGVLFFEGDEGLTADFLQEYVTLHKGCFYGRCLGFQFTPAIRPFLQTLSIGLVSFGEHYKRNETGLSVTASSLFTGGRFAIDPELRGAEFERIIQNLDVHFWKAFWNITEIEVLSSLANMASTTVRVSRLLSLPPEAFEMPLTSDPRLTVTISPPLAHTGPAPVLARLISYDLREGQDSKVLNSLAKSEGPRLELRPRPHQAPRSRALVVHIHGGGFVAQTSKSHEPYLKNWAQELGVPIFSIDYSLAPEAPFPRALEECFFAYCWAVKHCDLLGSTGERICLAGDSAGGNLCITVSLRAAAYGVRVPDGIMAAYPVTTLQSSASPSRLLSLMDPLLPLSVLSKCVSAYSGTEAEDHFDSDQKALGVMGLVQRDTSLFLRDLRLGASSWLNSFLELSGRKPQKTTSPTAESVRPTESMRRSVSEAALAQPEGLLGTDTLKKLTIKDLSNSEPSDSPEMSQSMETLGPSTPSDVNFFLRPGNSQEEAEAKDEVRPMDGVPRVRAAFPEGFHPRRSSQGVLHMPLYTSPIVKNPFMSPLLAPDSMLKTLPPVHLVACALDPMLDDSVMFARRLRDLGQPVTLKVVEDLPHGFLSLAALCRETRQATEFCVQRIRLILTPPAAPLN

[9] = target: Acetylcholinesterase (Mus musculus) (UniProt P21836); experiment: Inhibition of AChE in mouse brain by LC-MS analysis; format: tissue-based
Acetylcholinesterase (Mus musculus), sequence (P21836 whole entry): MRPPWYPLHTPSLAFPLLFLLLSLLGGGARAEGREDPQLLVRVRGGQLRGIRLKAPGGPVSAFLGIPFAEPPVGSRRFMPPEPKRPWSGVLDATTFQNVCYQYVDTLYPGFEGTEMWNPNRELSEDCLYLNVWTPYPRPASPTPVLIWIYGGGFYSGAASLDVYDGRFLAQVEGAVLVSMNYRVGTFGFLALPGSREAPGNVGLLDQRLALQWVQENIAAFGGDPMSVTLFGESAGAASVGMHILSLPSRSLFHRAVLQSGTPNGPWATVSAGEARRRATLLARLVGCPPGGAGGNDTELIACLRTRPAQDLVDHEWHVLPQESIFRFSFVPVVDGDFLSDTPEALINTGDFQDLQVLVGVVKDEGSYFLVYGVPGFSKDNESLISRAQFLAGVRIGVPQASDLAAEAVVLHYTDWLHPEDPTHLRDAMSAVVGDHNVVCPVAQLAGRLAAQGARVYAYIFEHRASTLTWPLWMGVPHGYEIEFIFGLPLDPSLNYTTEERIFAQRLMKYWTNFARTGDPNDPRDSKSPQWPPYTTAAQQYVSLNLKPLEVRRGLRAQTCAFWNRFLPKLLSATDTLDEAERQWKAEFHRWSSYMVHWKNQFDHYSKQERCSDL

[10] = target: Diacylglycerol lipase-alpha (Homo sapiens, UniProt Q9Y4D2); experiment: Inhibition of human recombinant DAGLalpha overexpressed in african green monkey COS7 cells; format: cell-based, COS-7
Diacylglycerol lipase-alpha, sequence (Q9Y4D2 whole entry): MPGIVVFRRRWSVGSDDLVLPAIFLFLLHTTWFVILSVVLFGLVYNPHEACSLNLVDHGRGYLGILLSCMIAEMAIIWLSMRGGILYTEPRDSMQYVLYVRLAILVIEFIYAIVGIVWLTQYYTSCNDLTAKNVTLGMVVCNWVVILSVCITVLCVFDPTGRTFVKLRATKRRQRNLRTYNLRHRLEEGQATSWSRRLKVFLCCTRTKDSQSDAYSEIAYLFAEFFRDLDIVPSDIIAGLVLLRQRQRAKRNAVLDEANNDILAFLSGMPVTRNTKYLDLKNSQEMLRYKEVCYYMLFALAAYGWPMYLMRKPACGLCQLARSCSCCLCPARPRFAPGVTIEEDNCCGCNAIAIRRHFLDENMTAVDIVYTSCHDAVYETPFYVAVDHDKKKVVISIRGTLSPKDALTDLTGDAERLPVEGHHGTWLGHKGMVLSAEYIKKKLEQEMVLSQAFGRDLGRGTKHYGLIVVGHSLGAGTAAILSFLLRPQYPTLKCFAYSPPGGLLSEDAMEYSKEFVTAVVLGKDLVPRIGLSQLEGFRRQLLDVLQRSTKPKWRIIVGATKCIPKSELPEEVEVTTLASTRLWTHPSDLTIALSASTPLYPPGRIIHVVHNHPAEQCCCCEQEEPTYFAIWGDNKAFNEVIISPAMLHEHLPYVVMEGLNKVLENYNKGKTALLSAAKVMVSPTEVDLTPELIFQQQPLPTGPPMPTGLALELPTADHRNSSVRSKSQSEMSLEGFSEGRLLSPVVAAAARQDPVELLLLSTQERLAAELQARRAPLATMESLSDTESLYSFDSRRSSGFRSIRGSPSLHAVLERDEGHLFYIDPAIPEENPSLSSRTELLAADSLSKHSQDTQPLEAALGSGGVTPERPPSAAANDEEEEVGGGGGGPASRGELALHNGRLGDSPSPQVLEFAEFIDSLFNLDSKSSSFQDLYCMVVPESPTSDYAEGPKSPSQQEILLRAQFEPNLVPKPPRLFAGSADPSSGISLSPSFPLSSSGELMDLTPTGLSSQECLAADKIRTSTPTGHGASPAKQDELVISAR

[11] = target: Diacylglycerol lipase-beta (Homo sapiens, UniProt Q8NCG7); experiment: Inhibition of human recombinant DAGLbeta overexpressed in african green monkey COS7 cells; format: cell-based, COS-7
Diacylglycerol lipase-beta, sequence (Q8NCG7 whole entry): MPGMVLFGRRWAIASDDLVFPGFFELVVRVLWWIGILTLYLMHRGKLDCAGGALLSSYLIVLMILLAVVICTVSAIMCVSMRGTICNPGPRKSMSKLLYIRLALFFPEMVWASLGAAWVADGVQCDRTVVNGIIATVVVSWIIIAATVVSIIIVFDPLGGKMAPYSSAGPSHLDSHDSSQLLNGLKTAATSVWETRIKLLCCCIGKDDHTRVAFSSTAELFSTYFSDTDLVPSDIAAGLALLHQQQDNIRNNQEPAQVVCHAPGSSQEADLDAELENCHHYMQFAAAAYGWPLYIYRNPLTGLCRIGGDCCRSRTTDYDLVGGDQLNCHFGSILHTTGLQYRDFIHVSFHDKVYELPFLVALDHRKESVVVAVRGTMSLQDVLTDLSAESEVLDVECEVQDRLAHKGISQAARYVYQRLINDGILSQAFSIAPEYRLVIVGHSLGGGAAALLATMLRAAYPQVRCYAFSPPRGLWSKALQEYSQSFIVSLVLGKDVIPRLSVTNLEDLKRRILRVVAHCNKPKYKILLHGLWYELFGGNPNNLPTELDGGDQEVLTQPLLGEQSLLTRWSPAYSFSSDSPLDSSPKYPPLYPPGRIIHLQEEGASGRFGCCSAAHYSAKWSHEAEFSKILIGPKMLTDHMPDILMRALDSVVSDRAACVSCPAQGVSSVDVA

SMILES	Activity [1]	Activity [2]	inhibition [3]	inhibition [4]	inhibition [5]	inhibition [6]	inhibition [7]	inhibition [8]	Activity [9]	IC50 [10]	IC50 [11]
CCCCCCCCCCC[C@@H](C[C@@H]1OC(=O)[C@H]1CCCCCC)OC(=O)[C@H](CC(C)C)NC=O [ORLISTAT]	Active	Active	> 60%	> 60%							
O=C(NCCCCCCNC(=O)ON=C1CCCCC1)ON=C1CCCCC1	Active	Active			> 60%	> 60%	> 60%	< 60%	Active	60 nM	60 nM
